According to ChEMBL document CHEMBL4513216, “Probing the Open Global Health Chemical Diversity Library for Multistage-Active Starting Points for Next-Generation Antimalarials” (ACS Infect Dis, 2020):

Test: Toxicity liver stage against HepG2, at 10uM
Format: cell-based
Design: test concentration 10 uM, cell line HepG2-A16-CD81EGFP
Conditions: human, HepG2-A16-CD81EGFP cells; read-out: INHIBITION
How it was run: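 Uninfected HepG2-A16-CD81EGFP cells, 3 × 10^3 per well, 1536-well, plated on prespotted compound at 10 μM final, parasite-free screening media added to match infected plates; puromycin 10 μM positive, DMSO 0.5% negative; run in parallel with 48 h PbLuc assay at 37 °C, 5% CO2; viability by CellTiter-Glo luminescence, normalized to controls.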

Compound	cytotoxicity at 10 µM
O=C(c1cccnc1)N1CCC[C@]2(C[C@H](Oc3ncccc3F)CO2)C1	0.37%
COc1ccc(CNC(Cc2cccs2)c2nc(C)c(C)s2)cc1OC (configuration not stated)	-3.32%
O=C1OCCN1c1cccc(CNS(=O)(=O)Cc2ccc(F)cc2)c1	4.77%
Cc1cnn(CC2CCCN2C(=O)c2n[nH]c(=O)c3ccccc23)c1 (configuration not stated)	-21.9%
O=C(NCCCN1CCOCC1)c1ccc(Cl)cc1Cl	-3.64%
c1cnc(-c2cnc(N3CCSCC3)nc2C2CC2)cn1	17.3%
Cc1ncc2c(n1)CN(CCOCC(F)(F)F)CC2	-0.598%
CCOC(=O)c1sc(NC(=O)CCCC(=O)O)c(C#N)c1C	11.6%
N#Cc1ccc(N2CCC3(CC2)COCCN3Cc2cccnc2)cc1	-1.77%
Cc1ccc(-n2cc(S(=O)(=O)Nc3cccc(C(=O)O)c3C)cn2)cc1	-1.74%
CC(C)c1cc(NC(=O)Cn2ccc(=O)c3ccccc32)[nH]n1	-146%
CC(OCC1CC1)C(=O)N1CCCN(Cc2nccn2C)CC1 (configuration not stated)	2.48%
Fc1ccccc1OCCc1cc(C2CNCCO2)n[nH]1 (configuration not stated)	-2.16%
O=C1CCc2cc(S(=O)(=O)NC(=O)c3ccc4c(c3)OCO4)ccc2N1	-17.8%
Cn1ncc2c1C(COCC1CC1)CN(Cc1nccs1)C2 (configuration not stated)	4.49%
CN(C)CCN1CCO[C@@H]2CN(C(=O)Cc3ccsc3)CC[C@@H]2C1	-119%
COCC(=O)N1CC[C@H]2C[C@H](C)O[C@@H]2C1	-0.877%
O=C(N1CCCC1)N1CCC2(CC1)CN(c1cccnc1)C(=O)CO2	-99.6%
Cc1nn(C)c(Cl)c1CNCc1ccc(OCC(N)=O)cc1	1.08%
O=C(NCC(O)c1cccs1)c1ccco1 (configuration not stated)	-14.7%
Cc1nc(-c2nnc[nH]2)sc1C(=O)N1CCCC1CC(C)(C)C (configuration not stated)	12.1%

Compound	cytotoxicity at 10 µM
CCCNc1c(NC(=O)NCCCOC)c(=O)oc2ccccc12	-4.52%
Cc1ncsc1C(=O)N1CCCC(c2nccn2Cc2cscn2)C1 (configuration not stated)	-0.0612%
CC1CCCN(C(=O)c2occc2COc2cccc(C#N)c2)C1 (configuration not stated)	4.57%
Cc1nc(NC(=O)c2cccnc2N2CCOCC2)sc1C	-0.0261%
CN(C)c1nccc(C2CN(c3ccccc3)CCO2)n1 (configuration not stated)	-2.4%
CCS(=O)(=O)N(C)C1CCN(c2cccc(F)c2C(C)=O)CC1	9.61%
CC(C)N(C)Cc1ncn2c1CN(CC(=O)N(C)C)CCC2	7.28%
CC(C)(C)C(=O)NS(=O)(=O)c1ccc(C#N)cc1C(F)(F)F	-7.52%
O=C(COc1cccc2c1CCC2=O)NCCOc1ccccc1	10.5%
CC(C)c1nc(CSc2nnc(-c3cccs3)n2CC(N)=O)no1	-142%
Cc1nn(C)c(C)c1C1CCCN1Cc1cn2ccsc2n1 (configuration not stated)	-51.6%
Cc1nc(N2CCCC2)nc2c1CCN(C(=O)C1CCCC1)CC2	-0.265%
COc1cccc(Cl)c1C(C(=O)O)N1CCC(O)(c2cccnc2)CC1 (configuration not stated)	6.03%
COCCN1CCN(CC(=O)N(C)Cc2ccsc2)CC1	-153%
Cn1cc(C(=O)N2CCCC(c3cnccn3)C2)cn1 (configuration not stated)	-10.5%
c1nc2n(c1CN1CCCC1)CCN(C1CCOCC1)CC2	-71.1%
CC(=O)NCCCc1ncnn1-c1cccc(Cl)c1	0.254%
CN(Cc1noc(C2CC2)n1)C1CCN(CCn2cccn2)C1 (configuration not stated)	-4.32%
Cc1ccc(Cc2sc(NC(=O)C(C)S(C)(=O)=O)nc2C)cc1 (configuration not stated)	13.1%
CCS(=O)(=O)CCN1CCC(N(C)Cc2ncc(C)o2)C1 (configuration not stated)	1.75%
CNC(=O)NC(=O)CCN1CCOC(c2ccc(Br)cc2)C1 (configuration not stated)	-2.42%

Compound	cytotoxicity at 10 µM
OCCOCCNCC1(c2ccc(F)cc2)CCOC1 (configuration not stated)	-147%
O=S(=O)(c1ccc(-c2cnco2)cc1)N1CCCC2(CCNCC2)CC1	-11.2%
Cc1cc(C)nc(N2CCN(Cc3cc4n(n3)CCNC4)CC2)n1	-8.46%
Cc1ccc(NC(=O)N2CCOC(C)C2)cc1Cl (configuration not stated)	-6.78%
O=C(c1ccco1)N1CCOCC2(C1)CN(c1ccccc1)C(=O)CO2 (configuration not stated)	-10.1%
CC1CCN(S(=O)(=O)N2CCn3cccc3C2C)CC1 (configuration not stated)	-0.224%
CCc1nc(CN2CCOC(CN(C)c3cccnn3)C2)cs1 (configuration not stated)	5.35%
O=C(c1ncccn1)N1C[C@H]2CCC[C@@]2(COc2ccccn2)C1	5.29%
Nc1nonc1C(=O)N1Cc2ccccc2OC2(CCOCC2)C1	-29.5%
O=C(CCN1CCCC1c1ccccn1)N1CCc2ccccc2C1 (configuration not stated)	2.87%
Cc1cnc(N2CCC3(CC2)CC(NC(=O)N(C)C)CO3)nc1 (configuration not stated)	6.31%
NC(=O)[C@@H]1CCCN1C(=O)c1cn(C/C=C/c2ccccc2)nn1	2.32%
Cc1c(Cl)cccc1NC(=O)N1CCC2(CC1)NC(=O)CC2C(=O)O (configuration not stated)	-1%
CC(C)NC(=O)N1CCc2onc(C(=O)NCCN(C)C)c2C1	0.0529%
Cc1nc(N[C@H]2COC[C@@H]2N2CCCCC2)c2c(C)nn(C)c2n1	-1.21%
COCCN1CCCC2(CCN(c3nccc4ccccc34)C2)C1=O (configuration not stated)	-0.212%
Cc1ccc(CN2CCC(F)(F)C3(CCN(c4cnccn4)C3)C2)o1 (configuration not stated)	-3.71%
N[C@H]1CCCN(C(=O)c2cnc(COc3ccccc3)nc2O)C1	1.67%
CC(=O)NCC1CCN(c2cc(C)nc(-c3ccncc3)n2)CC1	-1.36%
O=C1CN(Cc2cc(O)c3cccc(F)c3n2)CCN1C1CCCC1	4.45%
CC(C)N(CC(N)=O)Cc1c(Cl)ccc2cccnc12	11.8%

Compound	cytotoxicity at 10 µM
CC(C(=O)N1CCc2sccc2C1)N1CCC(N2CCCC2)CC1 (configuration not stated)	10.9%
O=C(O)C(c1cccc2c1OCC2)N1CCC(N2CCCC2)CC1 (configuration not stated)	8.12%
CN1CCOC(CNC(=O)C2(c3cccc(C(F)(F)F)c3)CCCC2)C1 (configuration not stated)	-4.22%
CCc1ncc2c(n1)CN(Cc1nnc(CC)o1)CC2	-8.8%
COCCOCC(=O)NCCCOC1CCCc2ccccc21 (configuration not stated)	4.15%
CC(C)CCC(=O)N1CCN(C(C)c2nnc(CC(C)C)o2)CC1 (configuration not stated)	-8.82%
COCCO[C@H]1CCN(C(=O)c2ccno2)[C@H]1Cc1cnn(C)c1	-5.45%
O=C1COC2(CCN(Cc3cccs3)CC2)CN1c1cccnc1	-125%
Cn1cc(C2COC3(CCN(C(=O)c4ccc(F)cc4)CC3)C2)cn1 (configuration not stated)	8.31%
CC1N(CC2CC2)C(=O)COC12CCN(C(=O)c1cscn1)CC2 (configuration not stated)	-8.04%
COc1ccc(OC)c(C2CCN(C(=O)C3CCC(O)CC3)C2)c1 (configuration not stated)	-1.65%
CN(C)C(=O)C1CCN(C(=O)c2c[nH]c3cc(Cl)ccc23)CC1	-0.983%
Cc1ccc(CN2CC(O)CN(C(=O)OCC(C)C)CC2=O)cc1 (configuration not stated)	-3.09%
O=C(CN1C=Nc2ccccc2S1(=O)=O)NCCc1cccs1	-8.55%
O=C(CCNS(=O)(=O)c1cccnc1)N1CCCCC1	-6.13%
COc1cc2[nH]c(=O)c(CN3CCCC(CO)C3)cc2c(OC)c1OC (configuration not stated)	-11.7%
Cc1ccc(-c2ncc(C(=O)N3CCC[C@H](N)C3)c(O)n2)cc1	-7.14%
Cc1ccc(CNC(=O)Nc2nnc(C(C)C)s2)n1C	-10%
Cc1nc2ccc(C(=O)N3CCn4c(nnc4C4CC4)C3)cc2nc1C	-3.22%
